Experimental data from different studies.
Each line is one published result; the experiments were not run side by side.
KIT D816H: Mast/stem cell growth factor receptor Kit (KIT, Homo sapiens, UniProt P10721, D816H)
KIT V559D: Mast/stem cell growth factor receptor Kit (KIT, Homo sapiens, UniProt P10721, V559D)
KIT T670I/V559D: Mast/stem cell growth factor receptor Kit (KIT, Homo sapiens, UniProt P10721, T670I/V559D)

Cc1ccc(NC(=O)c2ccnc(C(F)(F)F)c2)cc1-c1cc(OCCO)nc(N2CCOCC2)c1  remaining binding (KIT D816H; binding; 1 µM): 99%
COc1ccc2oc(-c3ccc4nc(N)oc4c3)c/c(=N\c3ccccc3NC(=O)CCN)c2c1  remaining signal (Mast/stem cell growth factor receptor Kit (KIT, Homo sapiens, UniProt P10721, V654A); cell-free assay; 1 µM): 102%
C[C@H]1CC[C@H](n2c3cnccc3c3cnc(Nc4ccc5c(n4)CCN(C(=O)CO)C5)nc32)CC1  remaining signal (Mast/stem cell growth factor receptor Kit (KIT, Homo sapiens, UniProt P10721, A829P); cell-free assay; 1 µM): 36%
CO[C@@H]1[C@H](N(C)C(=O)c2ccccc2)C[C@H]2O[C@]1(C)n1c3ccccc3c3c4c(c5c6ccccc6n2c5c31)C(=O)NC4  inhibition (KIT D816H; enzyme activity; inhibitor; 1 µM): 98%
CN1CCN(C(=O)c2ccc(NC(=O)Nc3ccc(N(C)c4ccnc(Nc5ccc(CS(C)(=O)=O)cc5)n4)cc3)cc2)CC1  remaining binding (Mast/stem cell growth factor receptor Kit (KIT, Homo sapiens, UniProt P10721, D816V); binding; 1 µM): 23%
C1=C/COCc2cc(ccc2OCCN2CCCC2)Nc2nccc(n2)-c2cccc(c2)COC/1  remaining binding (KIT V559D; binding; 0.1 µM): 3.7%
C#Cc1cnc(Nc2ccnc(CO)c2)nc1Nc1ccccc1S(C)(=O)=NC#N (stereo not drawn)  remaining signal (KIT T670I/V559D; cell-free assay; 1 µM): 79%
CC#CC(=O)N1CCC[C@H]1c1nc(-c2ccc(C(=O)Nc3ccccn3)cc2)c2c(N)nccn12  inhibition (Mast/stem cell growth factor receptor Kit (KIT, Homo sapiens, UniProt P10721, L576P); enzyme activity; inhibitor; 1 µM): 13%
CCCCC(=O)Nc1ccc(-c2ccc3ncn(CCC)c(=O)c3c2)cn1  remaining binding (Mast/stem cell growth factor receptor Kit, autoinhibited (KIT, Homo sapiens, UniProt P10721); binding; competition with immobilised ligand; 0.5 µM): 97%
C=CC(=O)N1CCC([C@@H]2CCNc3c(C(N)=O)c(-c4ccc(Oc5ccccc5)cc4)nn32)CC1  inhibition (Mast/stem cell growth factor receptor Kit (KIT, Homo sapiens, UniProt P10721); enzyme activity; inhibitor; 1 µM): 17%
COc1ccc2[nH]c3c4[nH]c5ccc(OC)cc5c4c4c(c3c2c1)C(=O)NC4=O  remaining binding (KIT V559D; binding; 1 µM): 9%
N#Cc1ccc(NC(=O)Nc2ccccc2)cc1  remaining binding (KIT T670I/V559D; cell-free assay; competition with immobilised ligand; 25 µM): 57%
